Measured values gathered from unrelated publications.
Target: Serine/threonine-protein kinase PLK2 (PLK2, Homo sapiens, UniProt Q9NYY3)

| Structure (SMILES) | read-out | action | technique | tested at | quantity | value |
| --- | --- | --- | --- | --- | --- | --- |
| O=c1[nH]c2ccccc2n1C1CCN(Cc2ccc(-c3[nH]c4cc5ncnc5cc4nc3-c3ccccc3)cc2)CC1 | cell-free assay | – | – | 0.5 µM | remaining signal | 95.5% |
| Cn1cncc1[C@@](O)(COc1ccc(C#N)cc1-c1ccc(OC(F)(F)F)cc1)c1ccc(C#N)cc1 | cell-free assay | – | competition with immobilised ligand | 1 µM | remaining binding | 86% |
| Cn1cc(-c2cccc(N3CCc4c(sc5c4CC(C)(C)C5)C3=O)c2CO)cc(Nc2ccncn2)c1=O | enzyme activity | inhibitor | – | 1 µM | inhibition | 21% |
| COc1ncccc1-c1cnn2ccc(N3CCN(C(=O)OC(C)C)CC3)nc12 | binding | – | competition with immobilised ligand | 1 µM | remaining binding | 96% |
| Cc1nn(C)cc1-c1nc2c(N3CCN(Cc4ccc(Cl)cc4)CC3)c(Cl)cnc2[nH]1 | binding | – | competition with immobilised ligand | 1 µM | remaining binding | 93% |
| Cn1cc(-c2cc(F)cc(N3CCn4c(cc5c4CCCC5)C3=O)c2CO)cc(Nc2ccc(N3CCN(C4COC4)CC3)cn2)c1=O | enzyme activity | inhibitor | – | 0.1 µM | inhibition | 18% |
| CC(C)(C)c1cc(C=C(C#N)C#N)cc(Br)c1O | enzyme activity | inhibitor | – | 0.5 µM | remaining activity | 92.6% |
| N#CC1(c2ccccn2)CCN(Cc2cc(C(=O)O)c(=O)n3ccccc23)CC1 | cell-free assay | – | competition with immobilised ligand | 1 µM | remaining binding | 80% |
| Nc1ncc(-c2nc(N3CCOCC3)nc(N3CCOCC3)n2)c(C(F)F)n1 | binding | – | competition with immobilised ligand | 10 µM | remaining binding | 73% |
